Measurements gathered from unrelated publications.
Each line is one published result; the experiments were not run side by side.

Compound	technique	matrix	time	pH	logD
CCCS(=O)(=O)Oc1ccc(-n2c(-c3ccc(Cl)cc3Cl)nc(C(=O)NN3CCCCC3)c2C)cc1	shake flask	aqueous buffer		pH 7.4	4.6
Cc1noc([C@H](Cc2c[nH]cn2)NC(=O)CN(CCCc2ccccc2)CC(=O)O)n1	shake flask	PBS	2 h	pH 7.4	-0.84
COc1ccn2c(Nc3ccccc3F)c(-c3ccncn3)nc2c1				pH 7.4	2.5
CC(C)CN(C[C@@H](O)[C@H](Cc1ccccc1)NC(=O)O[C@H]1CO[C@H]2OCC[C@H]21)S(=O)(=O)c1ccc(N)cc1	shake flask	PBS		pH 5	2.8
COC(=O)CN(CC(=O)N[C@@H](Cc1c[nH]cn1)C(=O)OC)Cc1ccccc1	shake flask	PBS	2 h	pH 7.4	0.82
Cc1c(C(=O)N[C@@H]2CCCC[C@H]2O)nc(-c2ccc(Cl)cc2Cl)n1-c1ccc(OS(=O)(=O)CCC(F)(F)F)cc1 (relative stereo)	shake flask	aqueous buffer		pH 7.4	> 4.4
CCC1=C(C)C2=NC1=Cc1c(C)c(CC)c3[n]1[Fe][n]1c(c(C)c(CCC(=O)O)c1=CC1=NC(=C3)C(C)=C1CCC(=O)O)=C2	shake flask	aqueous buffer		pH 9	0.552
COCCCCCCOc1ccc(C2=N[C@@](C)(C(=O)O)CS2)c(O)c1	shake flask	aqueous buffer		pH 7.4	0.95
N#CCc1ccccc1C#Cc1ccc(CCC(=O)O)c(F)c1	shake flask	PBS		pH 7.4	1.41
CCC1=C(C)c2cc3[nH]c(cc4[nH]c(cc5nc(cc1n2)C(C)=C5CC)c(C)c4CC)c(CC)c3C	shake flask	aqueous buffer		pH 9	1.42
CCOCc1nc2c(N)nc3ccccc3c2n1CC(C)(C)O	shake flask	PBS		pH 7.4	1.14
Cc1c(C(=O)NN2CCCCC2)nc(-c2ccc(Cl)cc2Cl)n1-c1ccc(OS(=O)(=O)CCC(C)C)cc1	shake flask	aqueous buffer		pH 7.4	5.3
N#Cc1c[nH]c2c(C(=O)N3CCN(CCc4ccc(F)cc4)CC3)cccc12	shake flask	aqueous buffer		pH 7.4	3.5
CNC(=O)[C@H](Cc1c[nH]cn1)NC(=O)CN(CC(=O)O)Cc1ccccc1	shake flask	PBS	2 h	pH 7.4	-2.29
O=C(O)c1ccc(-n2nc(-c3ccccc3O)nc2-c2ccccc2O)cc1	shake flask	PBS		pH 7.4	0.9
CCCCS(=O)(=O)Oc1ccc(-n2c(-c3ccc(Cl)cc3Cl)nc(C(=O)NN3CCCCC3)c2C)cc1	shake flask	aqueous buffer		pH 7.4	5.1
C[C@]1(C(=O)O)CSC(c2ccc(OCCCCCC(=O)O)cc2O)=N1	shake flask	aqueous buffer		pH 7.4	-1.9
Cc1c(C(=O)NN2CCCCC2)nc(-c2ccc(Cl)cc2Cl)n1-c1ccc(OS(=O)(=O)CCCF)cc1	shake flask	aqueous buffer		pH 7.4	4.15
CN1C(C(=O)Nc2ccccn2)=C(O)c2ccccc2S1(=O)=O	shake flask	aqueous buffer	48 h	pH 7.4	-0.31
COC(=O)[C@H](Cc1c[nH]cn1)NC(=O)CN(CC(=O)O)Cc1ccccc1	shake flask	PBS	2 h	pH 7.4	-2.05
Cc1c(C(=O)NN2CCCCC2)nc(-c2ccc(Cl)cc2Cl)n1-c1ccc(OCCC(F)(F)F)cc1	shake flask	aqueous buffer		pH 7.4	5.4
CN1CCN(c2ccc3[nH]c(-c4ccc5[nH]c(-c6ccc(O)cc6)nc5c4)nc3c2)CC1	shake flask	PBS		pH 7.4	2.2
Cc1c(C(=O)N[C@H]2CCCC[C@H]2N)nc(-c2ccc(Cl)cc2Cl)n1-c1ccc(OS(=O)(=O)CCC(F)(F)F)cc1 (racemic)	shake flask	aqueous buffer		pH 7.4	3.35
CCCCc1nc2c(N)nc3ccccc3c2n1Cc1ccc(N)cc1	shake flask	PBS		pH 7.4	2.6
Cc1c(C(=O)N[C@H]2CCC[C@H](O)C2)nc(-c2ccc(Cl)cc2Cl)n1-c1ccc(OS(=O)(=O)CCC(F)(F)F)cc1 (relative stereo)	shake flask	aqueous buffer		pH 7.4	4.6
O=C(NCCN1CCCC1)c1cc(-c2ccc(CN3CCOCC3)cc2)nc2ccc(F)cc12	shake flask	aqueous buffer		pH 7.4	2.5
COC(=O)[C@H](Cc1c[nH]cn1)NC(=O)CN(CCCc1ccccc1)CC(=O)O	shake flask	PBS	2 h	pH 7.4	-0.78
CN1CCN(c2ccc3nc(-c4ccc5nc(-c6ccc(OCCCCNC(=O)[C@H](N)CS)cc6)[nH]c5c4)[nH]c3c2)CC1	shake flask	PBS		pH 7.4	2
